Measured values of several laboratories.
Lines come from different studies, so protocols differ.
Target: Serine/threonine-protein kinase pim-3 (PIM3, Homo sapiens, UniProt Q86V86)

| Compound | observed | method | concentration | remaining binding |
| --- | --- | --- | --- | --- |
| O=C(NCCCN1CCOCC1)c1ccc(Nc2ncc(Cl)c(-c3ccc(Cl)s3)n2)cc1 | binding | competition with immobilised ligand | 1 µM | 100% |
| C[C@H](c1cccc(C#N)c1)n1cc(Cl)cc(C(N)=O)c1=N | cell-free assay | competition with immobilised ligand | 1 µM | 100% |
| O=C(Nc1c[nH]nc1C(=O)NC1CCNCC1)c1cc(F)cc(F)c1 | binding | competition with immobilised ligand | 1 µM | 88% |
| Cc1nccc(COC(=O)N2C[C@@H]3[C@@H](CNC(=O)c4ccc5[nH]nnc5c4)[C@@H]3C2)n1 | cell-free assay | competition with immobilised ligand | 1 µM | 97% |
| C[C@@H](c1ccc(-n2cnc3c(N)ncnc32)cc1)N1CCc2nn(C)c(Cc3ccccc3)c2C1=O | binding | competition with immobilised ligand | 0.1 µM | 90% |
| C[C@@H]1CN(c2ccc3ncc(-c4ccc5[nH]nc(C6CC6)c5c4)n3n2)C[C@H](C)O1 | binding | competition with immobilised ligand | 50 nM | 81% |
| CO[C@H]1CC[C@H](CNc2ccc(S(=O)(=O)NC(=O)c3ccc(N4CCN(CC5=C(c6ccc(Cl)cc6)CC(C)(C)CC5)CC4)cc3Oc3cnc4[nH]ccc4c3)cc2[N+](=O)[O-])CC1 | cell-free assay | competition with immobilised ligand | 1 µM | 74% |
| C[C@@H]1CCN(c2nccc(-c3cnn4ncccc34)n2)C1 | binding | – | 1 µM | 92% |
| CO[C@@H](C)c1c(Nc2ccc([C@@H](N(C)C(=O)C3CCS(=O)(=O)CC3)C(F)(F)F)cc2)cnc2cc(Cl)nn12 | cell-free assay | competition with immobilised ligand | 1 µM | 97% |
| CN(C)c1nccc(-c2cnn3ncccc23)n1 | binding | – | 1 µM | 56% |
| CC(=O)Nc1c(C(C)=O)c(=O)n(C)c2nc(-c3ccc(Cl)cc3Cl)c(-c3ccc(Cl)cc3)cc12 | cell-free assay | competition with immobilised ligand | 1 µM | 100% |
| COc1ccnn2ncc(-c3ccnc(N(C)C)n3)c12 | binding | – | 1 µM | 81% |
| N#Cc1ccccc1CSc1nnc2c(n1)[nH]c1ccccc12 | binding | competition with immobilised ligand | 10 µM | 74% |
| Cc1cnc(Nc2ccc(C(=O)N3CCC(N4CCCC4)CC3)cc2)nc1-c1cc2ccccc2s1 | binding | competition with immobilised ligand | 1 µM | 60% |
| N[C@H]1CCN(c2nccc(-c3cnn4ncccc34)n2)C1 | binding | – | 1 µM | 79% |
| CCc1ccccc1C(=O)Nc1n[nH]c2c(C)c(F)c(C3C(C#N)=C(C)N(C)C(C)=C3C#N)cc12 | cell-free assay | competition with immobilised ligand | 1 µM | 100% |
| CN(c1nccc(-c2cnn3ncccc23)n1)C1CC1 | binding | – | 1 µM | 100% |
| CC(C)(C)c1ccc(-c2nc(CBr)nn2-c2cccc(O)c2)cc1 | cell-free assay | competition with immobilised ligand | 10 µM | 100% |
| c1cncc(-c2cccc(Nc3nccc(NC4CCCCC4)n3)c2)c1 | binding | competition with immobilised ligand | 10 µM | 71% |
| O=C(c1ccc(Nc2ncc(Cl)c(-c3cc4ccccc4s3)n2)cc1)N1CCC(N2CCCC2)CC1 | binding | competition with immobilised ligand | 1 µM | 75% |
| CN(C)c1nccc(-c2cnc3ncccn23)n1 | binding | – | 1 µM | 88% |
| COc1cnc(Nc2cccc(S(N)(=O)=O)c2)nc1N1CCN(c2ccccc2)C(=O)C1 | binding | competition with immobilised ligand | 1 µM | 100% |
| c1cnn2ncc(-c3ccnc(N4CCC45COC5)n3)c2c1 | binding | – | 1 µM | 84% |
| CCCOc1ccc([C@@H]2[C@@H](C(=O)O)[C@H](c3ccc4c(c3)OCO4)CN2CC(=O)Nc2c(CC)cccc2CC)cc1 | cell-free assay | competition with immobilised ligand | 1 µM | 95% |
